Assay results reported in ChEMBL document CHEMBL3232844, “Synthesis and structure activity relationships of schweinfurthin indoles” (2014).

Tests used:
Type in all cases: functional
T47D = experiment: Cytotoxicity against human T47D cells
How it was run: (§1)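 Cell line run as part of the 60-cell-line screening panel; growth inhibition was reported as a GI50 for each line.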

LOX IMVI = experiment: Cytotoxicity against human LOXIMVI cells
How it was run: (§2)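 Tested in a 60-cell-line human tumor panel screen; the read-out is growth inhibition, reported as GI50 for each cell line.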

[1] = Cytotoxicity against human HCT15 cells; how it was run: as §2
[2] = Cytotoxicity against human OVCAR4 cells; how it was run: as §2
HOP-62 = experiment: Cytotoxicity against human HOP62 cells; how it was run: as §2
KM12 = experiment: Cytotoxicity against human KM12 cells; how it was run: as §2
SK-MEL-5 = experiment: Cytotoxicity against human SK-MEL-5 cells; how it was run: as §2
SF-268 = experiment: Cytotoxicity against human SF268 cells; how it was run: as §2
NCI-H23 = experiment: Cytotoxicity against human NCI-H23 cells; how it was run: as §2
SNB-19 = experiment: Cytotoxicity against human SNB19 cells; how it was run: as §2
COLO 205 = experiment: Cytotoxicity against human COLO205 cells; how it was run: as §2
[3] = Cytotoxicity against human OVCAR8 cells; how it was run: as §2
MOLT-4 = experiment: Cytotoxicity against human MOLT4 cells; how it was run: as §2
MDA-MB-231 = experiment: Cytotoxicity against human MDA-MB-231 cells; how it was run: as §2
CAKI-1 = experiment: Cytotoxicity against human Caki1 cells; how it was run: as §2
BT-549 = experiment: Cytotoxicity against human BT549 cells; how it was run: as §2
DU-145 = experiment: Cytotoxicity against human DU145 cells; how it was run: as §2
SK-OV-3 = experiment: Cytotoxicity against human SKOV3 cells; how it was run: as §2
SNB-75 = experiment: Cytotoxicity against human SNB75 cells; how it was run: as §1
K562 = experiment: Cytotoxicity against human K562 cells; how it was run: as §2
HCT-116 = experiment: Cytotoxicity against human HCT116 cells; how it was run: as §2
CCRF-CEM = experiment: Cytotoxicity against human CCRF-CEM cells
HL-60(TB) = experiment: Cytotoxicity against human HL-60(TB) cells
How it was run: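 Tested within the NCI 60-cell-line screen, with GI50 as the read-out. Values are the average of two independent experiments. The lowest concentration tested was 10 nM.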

[4] = Cytotoxicity against human NCI-ADR-RES cells; how it was run: as §2
NCI-H226 = experiment: Cytotoxicity against human NCI-H226 cells; how it was run: as §2
SF-539 = experiment: Cytotoxicity against human SF539 cells; how it was run: as §2
A498 = experiment: Cytotoxicity against human A498 cells; how it was run: as §2
M14 = experiment: Cytotoxicity against human M14 cells; how it was run: as §2
IGROV-1 = experiment: Cytotoxicity against human IGROV1 cells; how it was run: as §2
SK-MEL-2 = experiment: Cytotoxicity against human SK-MEL-2 cells; how it was run: as §2
[5] = Cytotoxicity against human UACC62 cells; how it was run: as §1
MCF7 = experiment: Cytotoxicity against human MCF7 cells; how it was run: as §2
NCI-H322M = experiment: Cytotoxicity against human NCI-H322M cells; how it was run: as §2
ACHN = experiment: Cytotoxicity against human ACHN cells; how it was run: as §2
MDA-MB-435 = experiment: Cytotoxicity against human MDA-MB-435 cells; how it was run: as §2
A549 = experiment: Cytotoxicity against human A549 cells; how it was run: as §2
[6] = Cytotoxicity against human OVCAR5 cells; how it was run: as §2
786-0 = experiment: Cytotoxicity against human 786-0 cells; how it was run: as §2
NCI-H460 = experiment: Cytotoxicity against human NCI-H460 cells; how it was run: as §2
[7] = Cytotoxicity against human UO31 cells; how it was run: as §1
MDA-MB-468 = experiment: Cytotoxicity against human MDA-MB-468 cells; how it was run: as §2
HCC 2998 = experiment: Cytotoxicity against human HCC2998 cells; how it was run: as §2
PC-3 = experiment: Cytotoxicity against human PC3 cells; how it was run: as §2
[8] = read-out: pLC50 (the source's name) (converted)

## COc1cc(/C=C/c2cc(O)c3cc(CC=C(C)C)[nH]c3c2)cc2c1O[C@]1(C)CC[C@@H](O)C(C)(C)[C@H]1C2
T47D
  GI50: 29.5 µM
T47D; [8]
  CC50: > 100 µM
T47D; read-out: pTGI (converted)
  TGI: > 100 µM
LOX IMVI
  GI50: 2.82 µM
LOX IMVI; [8]
  CC50: > 100 µM
LOX IMVI; read-out: pTGI (converted)
  TGI: 75.9 µM
[1]; HCT-15
  GI50: 1.45 µM
[1]; HCT-15, read-out: pLC50 (the source's name) (converted)
  CC50: > 100 µM
[1]; HCT-15, read-out: pTGI (converted)
  TGI: 17.4 µM
[2]; OVCAR-4
  GI50: 28.8 µM
[2]; OVCAR-4, read-out: pLC50 (the source's name) (converted)
  CC50: > 100 µM
[2]; OVCAR-4, read-out: pTGI (converted)
  TGI: > 100 µM
HOP-62
  GI50: 0.832 µM
HOP-62; [8]
  CC50: > 100 µM
HOP-62; read-out: pTGI (converted)
  TGI: 46.8 µM
KM12
  GI50: 2.04 µM
KM12; [8]
  CC50: 74.1 µM
KM12; read-out: pTGI (converted)
  TGI: 10.5 µM
SK-MEL-5
  GI50: 1.41 µM
SK-MEL-5; [8]
  CC50: 7.24 µM
SK-MEL-5; read-out: pTGI (converted)
  TGI: 3.16 µM
SF-268
  GI50: 4.27 µM
SF-268; [8]
  CC50: > 100 µM
SF-268; read-out: pTGI (converted)
  TGI: > 100 µM
NCI-H23
  GI50: 6.31 µM
NCI-H23; [8]
  CC50: > 100 µM
NCI-H23; read-out: pTGI (converted)
  TGI: > 100 µM
SNB-19
  GI50: 2.63 µM
SNB-19; [8]
  CC50: > 100 µM
SNB-19; read-out: pTGI (converted)
  TGI: > 100 µM
COLO 205
  GI50: 2.75 µM
COLO 205; [8]
  CC50: 22.4 µM
COLO 205; read-out: pTGI (converted)
  TGI: 8.32 µM
[3]; OVCAR-8
  GI50: > 100 µM
[3]; OVCAR-8, read-out: pLC50 (the source's name) (converted)
  CC50: > 100 µM
[3]; OVCAR-8, read-out: pTGI (converted)
  TGI: > 100 µM
MOLT-4
  GI50: 0.813 µM
MOLT-4; [8]
  CC50: > 100 µM
MOLT-4; read-out: pTGI (converted)
  TGI: > 100 µM
MDA-MB-231
  GI50: 2.69 µM
  LC50: > 100 µM
MDA-MB-231; read-out: pTGI (converted)
  TGI: 63.1 µM
CAKI-1
  GI50: 4.07 µM
  LC50: > 100 µM
CAKI-1; read-out: pTGI (converted)
  TGI: 93.3 µM
BT-549
  GI50: 3.72 µM
BT-549; [8]
  CC50: > 100 µM
BT-549; read-out: pTGI (converted)
  TGI: 50.1 µM
DU-145
  GI50: 8.13 µM
  LC50 (50% lethal concentration): > 100 µM
DU-145; read-out: pTGI (converted)
  TGI: > 100 µM
SK-OV-3
  GI50: 3.39 µM
  LC50: > 100 µM
SK-OV-3; read-out: pTGI (converted)
  TGI: > 100 µM
SNB-75
  GI50: 0.49 µM
SNB-75; [8]
  CC50: > 100 µM
SNB-75; read-out: pTGI (converted)
  TGI: > 100 µM
K562
  GI50: 2.04 µM
K562; [8]
  CC50: > 100 µM
K562; read-out: pTGI (converted)
  TGI: > 100 µM
HCT-116
  GI50: 2.34 µM
HCT-116; [8]
  CC50: > 100 µM
HCT-116; read-out: pTGI (converted)
  TGI: > 100 µM
CCRF-CEM
  GI50: 0.741 µM
CCRF-CEM; [8]
  CC50: > 100 µM
CCRF-CEM; read-out: pTGI (converted)
  TGI: > 100 µM
HL-60(TB)
  GI50: 18.6 µM
HL-60(TB); [8]
  CC50: > 100 µM
HL-60(TB); read-out: pTGI (converted)
  TGI: > 100 µM
[4]
  GI50: 64.6 µM
[4]; [8]
  CC50: > 100 µM
[4]; read-out: pTGI (converted)
  TGI: > 100 µM
NCI-H226
  GI50: 57.5 µM
NCI-H226; [8]
  CC50: > 100 µM
NCI-H226; read-out: pTGI (converted)
  TGI: > 100 µM
SF-539
  GI50: 0.324 µM
SF-539; [8]
  CC50: 83.2 µM
SF-539; read-out: pTGI (converted)
  TGI: 2.75 µM
A498
  GI50: 1.02 µM
A498; [8]
  CC50: > 100 µM
A498; read-out: pTGI (converted)
  TGI: 22.9 µM
M14
  GI50: 1.66 µM
M14; [8]
  CC50: 63.1 µM
M14; read-out: pTGI (converted)
  TGI: 9.33 µM
IGROV-1
  GI50: 5.01 µM
IGROV-1; [8]
  CC50: > 100 µM
IGROV-1; read-out: pTGI (converted)
  TGI: > 100 µM
SK-MEL-2
  GI50: 1.95 µM
SK-MEL-2; [8]
  CC50: > 100 µM
SK-MEL-2; read-out: pTGI (converted)
  TGI: > 100 µM
[5]; UACC-62
  GI50: 0.955 µM
[5]; UACC-62, read-out: pLC50 (the source's name) (converted)
  CC50: > 100 µM
[5]; UACC-62, read-out: pTGI (converted)
  TGI: 7.59 µM
MCF7
  GI50: 2.45 µM
  LC50: > 100 µM
MCF7; read-out: pTGI (converted)
  TGI: 50.1 µM
NCI-H322M
  GI50: 32.4 µM
NCI-H322M; [8]
  CC50: > 100 µM
NCI-H322M; read-out: pTGI (converted)
  TGI: > 100 µM
ACHN
  GI50: 7.08 µM
  LC50 (concentration killing 50% of cells): > 100 µM
ACHN; read-out: pTGI (converted)
  TGI: > 100 µM
MDA-MB-435
  GI50: 3.8 µM
MDA-MB-435; [8]
  CC50: > 100 µM
MDA-MB-435; read-out: pTGI (converted)
  TGI: > 100 µM
A549
  GI50: 6.31 µM
A549; [8]
  CC50: > 100 µM
A549; read-out: pTGI (converted)
  TGI: > 100 µM
[6]; OVCAR-5
  GI50: 25.7 µM
[6]; OVCAR-5, read-out: pLC50 (the source's name) (converted)
  CC50: > 100 µM
[6]; OVCAR-5, read-out: pTGI (converted)
  TGI: > 100 µM
786-0
  GI50: 0.363 µM
  LC50 (concentration killing 50% of cells): > 100 µM
786-0; read-out: pTGI (converted)
  TGI: 11 µM
NCI-H460
  GI50: 3.31 µM
NCI-H460; [8]
  CC50: > 100 µM
NCI-H460; read-out: pTGI (converted)
  TGI: > 100 µM
[7]; UO-31
  GI50: 0.479 µM
  LC50: > 100 µM
[7]; UO-31, read-out: pTGI (converted)
  TGI: 5.89 µM
MDA-MB-468
  GI50: 3.02 µM
  LC50: > 100 µM
MDA-MB-468; read-out: pTGI (converted)
  TGI: 26.9 µM
HCC 2998
  GI50: 9.55 µM
HCC 2998; [8]
  CC50: > 100 µM
HCC 2998; read-out: pTGI (converted)
  TGI: > 100 µM
PC-3
  GI50: 1.02 µM
  LC50: > 100 µM
PC-3; read-out: pTGI (converted)
  TGI: > 100 µM
